How the values were obtained:
[1] = system: Rattus norvegicus; assay: Concentration was measured in blood tissue of unfasted Fischer 344 rats administered intravenously after 4 hr (radiolabeled with [123I]-; type: ADME, organism-based; conditions: in vivo, iv
[2] = system: Rattus norvegicus; assay: Concentration was measured in mean heart/blood tissue of fasted Fischer 344 rats administered intravenously after 30 minute (radiolabeled with [125I]-; conditions: in vivo, iv, 0.5 h
[3] = system: Rattus norvegicus; assay: Concentration was measured in lungs tissue of unfasted Fischer 344 rats administered intravenously after 5 minute (radiolabeled with [123I]-; type: ADME, organism-based, Lung; conditions: in vivo, iv, 5 min
[4] = system: Rattus norvegicus; assay: Concentration was measured in mean heart/blood tissue of fasted Fischer 344 rats administered intravenously after 5 minute (radiolabeled with [123I]-; conditions: in vivo, iv, 5 min
[5] = system: Rattus norvegicus; assay: Concentration was measured in heart tissue of unfasted Fischer 344 rats administered intravenously after 60 minute (radiolabeled with [123I]-; type: ADME, organism-based; conditions: in vivo, iv, 1 h
[6] = system: Rattus norvegicus; assay: Concentration was measured in liver tissue of unfasted Fischer 344 rats administered intravenously after 4 hr (radiolabeled with [123I]-; type: ADME, organism-based; conditions: in vivo, iv
[7] = system: Rattus norvegicus; assay: Concentration was measured in thyroid tissue of unfasted Fischer 344 rats administered intravenously after 4 hr (radiolabeled with [125I]-; type: ADME, organism-based, Thyroid gland; conditions: in vivo, iv
[8] = system: Rattus norvegicus; assay: Concentration was measured in liver tissue f unfasted Fischer 344 rats administered intravenously after 30 minute (radiolabeled with [123I]-; type: ADME, organism-based; conditions: in vivo, iv, 0.5 h
[9] = system: Rattus norvegicus; assay: Concentration was measured in heart tissue of unfasted Fischer 344 rats administered intravenously after 4 hr (radiolabeled with [125I]-; type: ADME, organism-based; conditions: in vivo, iv
[10] = system: Rattus norvegicus; assay: Concentration was measured in liver tissue of unfasted Fischer 344 rats administered intravenously after 5 minute (radiolabeled with [125I]-; type: ADME, organism-based; conditions: in vivo, iv, 5 min
In short: (§1)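 Female Fischer 344 rats, 10-12 weeks old, 170-200 g, with food and water ad libitum. The 125I-fatty acid was taken up in ethanol, added dropwise to stirred 6% BSA at ~40 °C (final ethanol 10%), filtered, and given as 0.5 mL via lateral tail vein under ether anesthesia. Rats were killed by cervical fracture; blood was taken by cardiac puncture. Organs were rinsed, blotted, weighed and gamma-counted against injectate standards to give %ID/g. Five rats per time point.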

[11] = system: Rattus norvegicus; assay: (§2) Concentration was measured in tissue of unfasted Fischer 344 rats administered intravenously after 60 minute (radiolabeled with [123I]-; type: ADME, organism-based; conditions: in vivo, iv, 1 h
[12] = system: Rattus norvegicus; assay: Concentration was measured in lungs tissue of unfasted Fischer 344 rats administered intravenously after 30 minute (radiolabeled with [125I]-; type: ADME, organism-based, Lung; conditions: in vivo, iv, 0.5 h; in short: as §1
[13] = system: Rattus norvegicus; assay: Concentration was measured in thyroid tissue of unfasted Fischer 344 rats administered intravenously after 30 minute (radiolabeled with [125I]-; type: ADME, organism-based, Thyroid gland; conditions: in vivo, iv, 0.5 h, in the assay text read “fasted” for “unfasted”
[14] = system: Rattus norvegicus; assay: Concentration was measured in kidney tissue of unfasted Fischer 344 rats administered intravenously after 60 minute (radiolabeled with [123I]-; type: ADME, organism-based; conditions: in vivo, iv, 1 h
[15] = system: Rattus norvegicus; assay: as §2; type: ADME, organism-based; conditions: in vivo, iv, 1 h; remark: listed apart in the source
[16] = system: Rattus norvegicus; assay: Concentration was measured in mean heart/blood tissue of fasted Fischer 344 rats administered intravenously after 60 minute (radiolabeled with [123I]-; conditions: in vivo, iv, 1 h
[17] = system: Rattus norvegicus; assay: Concentration was measured in thyroid tissue of unfasted Fischer 344 rats administered intravenously after 5 minute (radiolabeled with [123I]-; type: ADME, organism-based, Thyroid gland; conditions: in vivo, iv, 5 min
[18] = system: Rattus norvegicus; assay: Concentration was measured in mean heart/blood tissue of fasted Fischer 344 rats administered intravenously after 30 minute (radiolabeled with [123I]-; conditions: in vivo, iv, 0.5 h
[19] = system: Rattus norvegicus; assay: Concentration was measured in heart tissue of unfasted Fischer 344 rats administered intravenously after 4 hr (radiolabeled with [123I]-; type: ADME, organism-based; conditions: in vivo, iv
[20] = system: Rattus norvegicus; assay: Concentration was measured in kidney tissue of unfasted Fischer 344 rats administered intravenously after 60 minute (radiolabeled with [125I]-; type: ADME, organism-based; conditions: in vivo, iv, 1 h; in short: as §1
[21] = system: Rattus norvegicus; assay: Concentration was measured in kidney tissue of unfasted Fischer 344 rats administered intravenously after 30 minute (radiolabeled with [123I]-; type: ADME, organism-based; conditions: in vivo, iv, 0.5 h
[22] = system: Rattus norvegicus; assay: Concentration was measured in blood tissue of unfasted Fischer 344 rats administered intravenously after 30 minute (radiolabeled with [125I]-; type: ADME, organism-based; conditions: in vivo, iv, 0.5 h, in the assay text read “fasted” for “unfasted”
[23] = system: Rattus norvegicus; assay: Concentration was measured in heart tissue of unfasted Fischer 344 rats administered intravenously after 5 minute (radiolabeled with [123I]-; type: ADME, organism-based; conditions: in vivo, iv, 5 min
[24] = system: Rattus norvegicus; assay: Concentration was measured in liver tissue f unfasted Fischer 344 rats administered intravenously after 30 minute (radiolabeled with [125I]-; type: ADME, organism-based; conditions: in vivo, iv, 0.5 h; in short: as §1
[25] = system: Rattus norvegicus; assay: Concentration was measured in kidney tissue of unfasted Fischer 344 rats administered intravenously after 4 hr (radiolabeled with [125I]-; type: ADME, organism-based; conditions: in vivo, iv
[26] = system: Rattus norvegicus; assay: Concentration was measured in kidney tissue of unfasted Fischer 344 rats administered intravenously after 4 hr (radiolabeled with [123I]-; type: ADME, organism-based; conditions: in vivo, iv
[27] = system: Rattus norvegicus; assay: Concentration was measured in blood tissue of unfasted Fischer 344 rats administered intravenously after 30 minute (radiolabeled with [123I]-; type: ADME, organism-based; conditions: in vivo, iv, 0.5 h
[28] = system: Rattus norvegicus; assay: Concentration was measured in heart tissue of unfasted Fischer 344 rats administered intravenously after 30 minutes (radiolabeled with [125I]-; type: ADME, organism-based; conditions: in vivo, iv, 0.5 h; in short: as §1
[29] = system: Rattus norvegicus; assay: Concentration was measured in lungs tissue of unfasted Fischer 344 rats administered intravenously after 60 minute (radiolabeled with [125I]-; type: ADME, organism-based, Lung; conditions: in vivo, iv, 1 h; in short: as §1
[30] = system: Rattus norvegicus; assay: Concentration was measured in tissue of unfasted Fischer 344 rats administered intravenously after 60 minute (radiolabeled with [125I]-; type: ADME, organism-based; conditions: in vivo, iv, 1 h
In short: (§3)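 Female Fischer 344 rats, 10–12 weeks old (170–200 g), with food and water ad libitum, five per time point. The radioiodinated fatty acid was dissolved in ethanol, added to 6% BSA at ~40 °C (final 10% ethanol), filtered, and injected into a lateral tail vein (0.5 mL) under ether anesthesia. Blood was taken by cardiac puncture; organs were rinsed, blotted, weighed and gamma-counted against injectate standards. Output is % injected dose/g.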

[31] = system: Rattus norvegicus; assay: Concentration was measured in mean heart/blood tissue of fasted Fischer 344 rats administered intravenously after 60 minute (radiolabeled with [125I]-; conditions: in vivo, iv, 1 h
[32] = system: Rattus norvegicus; assay: Concentration was measured in kidney tissue of unfasted Fischer 344 rats administered intravenously after 30 minute (radiolabeled with [125I]-; type: ADME, organism-based; conditions: in vivo, iv, 0.5 h; in short: as §1
[33] = system: Rattus norvegicus; assay: Concentration was measured in blood tissue of unfasted Fischer 344 rats administered intravenously after 5 minute (radiolabeled with [123I]-; type: ADME, organism-based; conditions: in vivo, iv, 5 min
[34] = system: Rattus norvegicus; assay: Concentration was measured in lungs tissue of unfasted Fischer 344 rats administered intravenously after 5 minute (radiolabeled with [125I]-; type: ADME, organism-based, Lung; conditions: in vivo, iv, 5 min; in short: as §1
[35] = system: Rattus norvegicus; assay: Concentration was measured in thyroid tissue of fasted Fischer 344 rats administered intravenously after 4 hr (radiolabeled with [123I]-; conditions: in vivo, iv
[36] = system: Rattus norvegicus; assay: Concentration was measured in thyroid tissue of fasted Fischer 344 rats administered intravenously after 30 minute (radiolabeled with [123I]-; conditions: in vivo, iv, 0.5 h
[37] = system: Rattus norvegicus; assay: Concentration was measured in thyroid tissue of unfasted Fischer 344 rats administered intravenously after 5 minute (radiolabeled with [125I]-; type: ADME, organism-based, Thyroid gland; conditions: in vivo, iv, 5 min; in short: as §3
[38] = system: Rattus norvegicus; assay: Concentration was measured in blood tissue of unfasted Fischer 344 rats administered intravenously after 60 minute (radiolabeled with [125I]-; type: ADME, organism-based; conditions: in vivo, iv, 1 h; in short: as §1
[39] = system: Rattus norvegicus; assay: Concentration was measured in blood tissue of unfasted Fischer 344 rats administered intravenously after 60 minute (radiolabeled with [123I]-; type: ADME, organism-based; conditions: in vivo, iv, 1 h
[40] = system: Rattus norvegicus; assay: Concentration was measured in mean heart/blood tissue of fasted Fischer 344 rats administered intravenously after 5 minute (radiolabeled with [125I]-; conditions: in vivo, iv, 5 min

Question: With CC(CCCCCCCCCCCCCC/C=C/I)CC(=O)O.O=C(O)CCCCCCCCCCCCCCCC/C=C/I (stereo not given) as the compound, how does the Distribution [1] read?
Answer: Its Distribution is 0.61%.

Question: And the Distribution [2]?
Answer: Its Distribution is 4.3%.

Question: And the Distribution [3]?
Answer: The Distribution was 1.54%.

Question: And the Distribution [4]?
Answer: The Distribution was 4.8%.

Question: What about the Distribution [5] of the same compound?
Answer: The Distribution was 0.78%.

Question: And the Distribution [6]?
Answer: The Distribution was 1.83%.

Question: And the Distribution [7]?
Answer: The Distribution was 364%.

Question: What about the Distribution [8] of the same compound?
Answer: The Distribution was 3.49%.

Question: What about the Distribution [9] of the same compound?
Answer: Its Distribution is 1.38%.

Question: What about the Distribution [10] of the same compound?
Answer: Its Distribution is 6.48%.

Question: And the Distribution [11]?
Answer: Its Distribution is 102%.

Question: And the Distribution [12]?
Answer: Its Distribution is 0.96%.

Question: What about the Distribution [13] of the same compound?
Answer: The Distribution was 48.5%.

Question: What about the Distribution [14] of the same compound?
Answer: Its Distribution is 0.96%.

Question: And the Distribution [15]?
Answer: The Distribution was 2.62%.

Question: What about the Distribution [16] of the same compound?
Answer: Its Distribution is 1.2%.

Question: And the Distribution [17]?
Answer: Its Distribution is 22.5%.

Question: And the Distribution [18]?
Answer: Its Distribution is 1.6%.

Question: What about the Distribution [19] of the same compound?
Answer: Its Distribution is 0.59%.

Question: And the Distribution [20]?
Answer: The Distribution was 1.3%.

Question: And the Distribution [21]?
Answer: The Distribution was 1.03%.

Question: And the Distribution [22]?
Answer: Its Distribution is 0.77%.

Question: And the Distribution [23]?
Answer: Its Distribution is 3.52%.

Question: And the Distribution [24]?
Answer: The Distribution was 4.53%.

Question: What about the Distribution [25] of the same compound?
Answer: Its Distribution is 0.66%.

Question: And the Distribution [26]?
Answer: Its Distribution is 0.95%.

Question: What about the Distribution [27] of the same compound?
Answer: Its Distribution is 0.74%.

Question: And the Distribution [28]?
Answer: Its Distribution is 3.32%.

Question: What about the Distribution [29] of the same compound?
Answer: The Distribution was 0.89%.

Question: And the Distribution [30]?
Answer: The Distribution was 82.9%.

Question: And the Distribution [31]?
Answer: The Distribution was 4.1%.

Question: And the Distribution [32]?
Answer: Its Distribution is 0.91%.

Question: What about the Distribution [33] of the same compound?
Answer: The Distribution was 0.74%.

Question: And the Distribution [34]?
Answer: Its Distribution is 1.36%.

Question: And the Distribution [35]?
Answer: Its Distribution is 392%.

Question: What about the Distribution [36] of the same compound?
Answer: Its Distribution is 65.3%.

Question: What about the Distribution [37] of the same compound?
Answer: Its Distribution is 16.7%.

Question: What about the Distribution [38] of the same compound?
Answer: The Distribution was 0.63%.

Question: And the Distribution [39]?
Answer: The Distribution was 0.64%.

Question: And the Distribution [40]?
Answer: Its Distribution is 5.4%.
